# Source: ChEMBL document CHEMBL1944537, “6-Nitrobenzimidazole derivatives: potential phosphodiesterase inhibitors: synthesis and structure-activity relationship” (Bioorg Med Chem, 2012)
# System: Bothrops atrox
# Test: (§1) Inhibition of Bothrops atrox venom phosphodiesterase-1 assessed as conversion of […] p-nitrophenol using bis(p-nitropheny1) phosphate as substrate preincubated for 30 mins by spectrophotometric analysis
# Design: concentration or dose not given beside the values
# Method in brief: (§2)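 Crude dried snake venom as enzyme source, 0.000742 U/well, in 33 mM Tris-HCl pH 8.8 with 30 mM magnesium acetate. Substrate 0.33 mM bis(p-nitrophenyl) phosphate. Enzyme and test sample pre-incubated 30 min, then p-nitrophenol release followed as OD/min at 410 nm, 37 °C, on a microtitre plate reader. EDTA positive control. Run in triplicate; IC50 determined.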
row,Compound,inhibition [%]
1,O=[N+]([O-])c1ccc2nc(-c3ccc(Br)cc3)[nH]c2c1,< 50
2,O=[N+]([O-])c1ccc(Cl)c(-c2nc3ccc([N+](=O)[O-])cc3[nH]2)c1,< 50
3,O=[N+]([O-])c1ccc2nc(-c3cccc4c3ccc3ccccc34)[nH]c2c1,< 50
4,O=[N+]([O-])c1ccc2nc(-c3ccsc3)[nH]c2c1,< 50
5,O=[N+]([O-])c1ccc2nc(-c3ccccc3F)[nH]c2c1,< 50
6,O=[N+]([O-])c1ccc2nc(-c3ccccc3Cl)[nH]c2c1,< 50
7,O=[N+]([O-])c1ccc2nc(-c3ccc(Cl)c(Cl)c3)[nH]c2c1,< 50
8,O=[N+]([O-])c1ccc2nc(-c3ccc(Cl)cc3Cl)[nH]c2c1,< 50
9,O=[N+]([O-])c1ccc2nc(-c3cc(Cl)ccc3O)[nH]c2c1,< 50
10,CCOc1cccc(-c2nc3ccc([N+](=O)[O-])cc3[nH]2)c1O,< 50
11,CSc1ccc(-c2nc3ccc([N+](=O)[O-])cc3[nH]2)cc1,< 50
12,COc1cccc(-c2nc3ccc([N+](=O)[O-])cc3[nH]2)c1O,< 50
13,O=[N+]([O-])c1ccc2[nH]c(-c3ccncc3)nc2c1,< 50
14,O=[N+]([O-])c1ccc2[nH]c(-c3ccccc3)nc2c1,< 50
15,O=[N+]([O-])c1ccc2nc(-c3cc(O)ccc3O)[nH]c2c1,< 50
16,O=[N+]([O-])c1ccc2nc(-c3cccc4cc5ccccc5cc34)[nH]c2c1,< 50
17,CN(C)c1ccc(-c2nc3ccc([N+](=O)[O-])cc3[nH]2)cc1,< 50
18,Cc1ccc(-c2nc3cc([N+](=O)[O-])ccc3[nH]2)cc1,< 50
19,O=[N+]([O-])c1ccc2nc(-c3cc(Br)cc(Br)c3O)[nH]c2c1,< 50
20,O=[N+]([O-])c1ccc2nc(-c3ccccc3O)[nH]c2c1,< 50

# Molecular target: not listed separately
# Test: as §1
# Method in brief: as §2
row,Compound,IC50 [µM]
1,O=[N+]([O-])c1ccc2nc(-c3c(O)cc(O)cc3O)[nH]c2c1,6.4
2,COc1ccc(-c2nc3cc([N+](=O)[O-])ccc3[nH]2)cc1OC,63.1
3,O=[N+]([O-])c1ccc2nc(-c3cc(Cl)cc(Cl)c3O)[nH]c2c1,294
4,O=[N+]([O-])c1ccc2nc(-c3cccc(O)c3O)[nH]c2c1,1.5
5,O=[N+]([O-])c1ccc2nc(-c3ccc(O)c(O)c3)[nH]c2c1,5.7
6,O=[N+]([O-])c1ccc2nc(-c3ccc(O)c(O)c3O)[nH]c2c1,10.5
7,O=[N+]([O-])c1ccc2[nH]c(-c3ccc(Cl)cc3)nc2c1,120
8,O=[N+]([O-])c1ccc(-c2nc3cc([N+](=O)[O-])ccc3[nH]2)cc1,153
9,O=[N+]([O-])c1ccc2nc(-c3ccc(O)cc3O)[nH]c2c1,11.5
10,O=[N+]([O-])c1ccc2nc(-c3ccc(O)cc3)[nH]c2c1,2.4
11,O=C(O)CN(CCN(CC(=O)O)CC(=O)O)CC(=O)O [EDETIC ACID],274
